In ChEMBL document CHEMBL1155883, “5-Alkyl-6-benzyl-2-(2-oxo-2-phenylethylsulfanyl)pyrimidin-4(3H)-ones, a series of anti-HIV-1 agents of the dihydro-alkoxy-benzyl-oxopyrimidine family with peculiar structure-activity relationship profile” (J Med Chem, 2008):

Columns and labels:
[1] = tested on: Human immunodeficiency virus 1; test: Resistance index, ratio of ID50 for reverse transcriptase L100I mutant to IC50 for wild-type HIV1 reverse transcriptase
Summary of the method: (§1)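 Recombinant wt and K103N, L100I or Y181I HIV-1 RT (>95% pure), 2-4 nM. RNA-dependent DNA polymerase assay on 0.5 µg poly(rA)/oligo(dT) 10:1 (0.3 µM 3'-OH ends) with 10 µM [3H]-dTTP and 8% final DMSO. Aliquots taken every 2 min. Inhibitor range 0.2-5× ID50, fitted to a noncompetitive model. Fold resistance is mutant ID50 divided by wt ID50.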

[2] = tested on: Human immunodeficiency virus 1; test: Antiviral activity against HIV1 isolates with reverse transcriptase K103N mutation in human MT4 cells assessed as inhibition of virus-induced cytopathogenicity by MTT assay; type: functional, organism-based; conditions: Human immunodeficiency virus 1, MT4
Summary of the method: (§2)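 MT-4 lymphoid cells infected with HIV-1 carrying RT K103N, Y181C or Y188L, in the presence of different drug concentrations. Viable cells counted at day 5 postinfection by MTT colorimetric assay. EC50 is the concentration that inhibits 50% of the HIV-induced cytopathic effect.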

[3] = tested on: Human immunodeficiency virus type 1 reverse transcriptase (Human immunodeficiency virus 1), Q72547 [L100I]
[4] = tested on: Human immunodeficiency virus 1; test: Resistance index, ratio of ID50 for reverse transcriptase K103N mutant to IC50 for wild-type HIV1 sreverse transcriptase; summary of the method: as §1
[5] = tested on: Human immunodeficiency virus 1; test: Antiviral activity against HIV1 isolates with reverse transcriptase Y188L mutation in human MT4 cells assessed as inhibition of virus-induced cytopathogenicity by MTT assay; type: functional, organism-based; conditions: Human immunodeficiency virus 1, MT4; summary of the method: as §2
[6] = tested on: Human immunodeficiency virus type 1 reverse transcriptase (Human immunodeficiency virus 1), Q72547 [Y181I]
[7] = Selectivity index, ratio of CC50 for human MT4 cells to EC50 for HIV1 NL4-3; type: toxicity, cell-based; conditions: read-out: Ratio CC50/EC50
Summary of the method: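 Computed as CC50/EC50. CC50 comes from MTT viability of mock-infected MT-4 cells and EC50 from MTT protection of NL4-3-infected MT-4 cells, both read at day 5.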

[8] = tested on: Human immunodeficiency virus 1; test: Antiviral activity against HIV1 isolates with reverse transcriptase Y181C mutation in human MT4 cells assessed as inhibition of virus-induced cytopathogenicity by MTT assay; type: functional, organism-based; conditions: Human immunodeficiency virus 1, MT4; summary of the method: as §2
[9] = tested on: Human immunodeficiency virus type 1 reverse transcriptase (Human immunodeficiency virus 1), Q72547 [K103N]
[10] = tested on: Human immunodeficiency virus 1; test: Antiviral activity against HIV1 NL4-3 in human MT4 cells assessed as inhibition of virus-induced cytopathogenicity by MTT assay; type: functional, organism-based; conditions: Human immunodeficiency virus 1, NL4-3, MT4
Summary of the method: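 MT-4 lymphoid cells infected with wild-type HIV-1 NL4-3 in the presence of a range of compound concentrations. Viable cells were counted by MTT colorimetric read-out at day 5 post-infection. EC50 is the concentration giving 50% protection from virus-induced cytopathic effect. Means ± SD from at least two or three experiments.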

[11] = tested on: Human immunodeficiency virus 1; test: Resistance index, ratio of ID50 for reverse transcriptase Y181I mutant to IC50 for wild-type HIV1 reverse transcriptase; summary of the method: as §1
[12] = biological target: Human immunodeficiency virus type 1 reverse transcriptase (Human immunodeficiency virus 1) (UniProt Q72547)
[13] = Cytotoxicity against human MT4 cells by MTT assay; type: cell-based
Summary of the method: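 Mock-infected MT-4 cells were exposed to a range of compound concentrations. Viability was read by MTT at day 5. CC50 is the concentration that kills 50% of uninfected cells. The top concentration was limited by compound precipitation in culture medium. Means ± SD from at least two or three experiments.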

[14] = tested on: Human immunodeficiency virus 1; test: Resistance index, ratio of EC50 for drug-resistant HIV1 isolate with reverse transcriptase Y181C mutation to EC50 for wild type HIV1 NL4-3; type: functional
Summary of the method: (§3)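 Fold resistance is the EC50 against the K103N, Y181C or Y188L mutant strain divided by the EC50 against wt NL4-3. Each EC50 is from MT-4 cells infected in the presence of different drug concentrations, with viability read by MTT at day 5 postinfection.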

[15] = tested on: Human immunodeficiency virus 1; test: Resistance index, ratio of EC50 for drug-resistant HIV1 isolate with reverse transcriptase K103N mutation to EC50 for wild type HIV1 NL4-3; type: functional; summary of the method: as §3

SMILES	Ratio [1]	EC50 [2] [µM]	ID50 [3] [µM]	Ratio [4]	EC50 [5] [µM]	ID50 [6] [µM]	selectivity ratio [7]	EC50 [8] [µM]	ID50 [9] [µM]	EC50 [10] [µM]	Ratio [11]	ID50 [12] [µM]	CC50 [13] [µM]	Ratio EC50 [14]	Ratio EC50 [15]
O=C(CSc1nc(Cc2c(Cl)cccc2Cl)cc(=O)[nH]1)c1ccccc1	917	> 12	11	308	> 12	0.26	> 7	> 12	3.7	1.78	22	0.012	> 12	–	–
CCc1c(Cc2c(F)cccc2F)nc(SCC(=O)c2ccc(F)cc2)[nH]c1=O	113	5.14	6.9	60	> 60	0.51	> 3160	0.72	3.65	0.019	8	0.061	> 60	38	270
Cc1ccnc2c1NC(=O)c1cccnc1N2C1CC1 [NEVIRAPINE]	22	4.96	–	17	> 7	–	> 54	> 7	–	0.13	87	–	> 7	–	38
CCc1c(Cc2c(F)cccc2Cl)nc(SCC(=O)c2ccc(F)cc2)[nH]c1=O	170	4.14	5.6	50	> 57	0.38	> 11400	1.93	1.64	0.005	12	0.033	> 57	386	828
CCC(C)c1c(Cc2c(F)cccc2Cl)nc(SCC(=O)c2ccc(F)cc2)[nH]c1=O (centres undefined)	1360	> 54	32.7	–	> 54	> 40	> 3180	0.86	> 40	0.017	–	0.024	> 54	51	–
CCC(C)c1c(Cc2c(F)cccc2Cl)nc(SCC(=O)c2ccc(OC)cc2)[nH]c1=O (centres undefined)	3910	> 40	27.4	84	> 40	7.9	> 6670	> 40	0.59	0.006	1130	0.007	40	–	–
COc1ccc(CSc2nc(Cc3c(Cl)cccc3Cl)c(C)c(=O)[nH]2)cc1	–	–	–	25500	> 32	–	4570	–	–	–	37500	–	32	–	671
CC(C)c1c(Cc2c(F)cccc2F)nc(SCC(=O)c2ccccc2)[nH]c1=O	600	4.46	4.8	198	> 60	> 40	> 30000	0.24	1.58	0.002	–	0.008	> 60	120	2230
CC(C)c1c(Cc2c(F)cccc2F)nc(SCC(=O)c2ccc(F)cc2)[nH]c1=O	70	> 58	5.7	71	> 58	> 40	> 11600	0.18	5.82	0.005	–	0.082	> 58	36	–
O=C(CSc1nc(Cc2c(Cl)cccc2Cl)cc(=O)[nH]1)c1ccc(F)cc1	124	> 59	26.1	46	> 59	9.7	> 76	> 59	9.7	0.78	46	0.21	> 59	–	–
CCc1c(Cc2c(F)cccc2Cl)nc(SCC(=O)c2ccc(OC)cc2)[nH]c1=O	414	4.16	2.9	–	> 11	> 40	> 550	0.84	> 40	0.02	–	0.007	> 11	42	208
Cc1c(Cc2c(F)cccc2F)nc(SCC(=O)c2ccc(F)cc2)[nH]c1=O	96	> 62	39.2	29	> 62	1.71	> 2480	0.35	12	0.025	4	0.41	> 62	14	–
COc1ccc(C(=O)CSc2nc(Cc3c(F)cccc3Cl)c(C)c(=O)[nH]2)cc1	1390	> 12	25	150	> 12	1.2	> 60	1.57	2.7	0.2	67	0.018	> 12	8	–
Cc1c(Cc2c(F)cccc2Cl)nc(SCC(=O)c2ccc(F)cc2)[nH]c1=O	49	8.72	8.8	30	> 59	0.7	> 29500	0.28	5.35	0.002	4	0.18	> 59	140	4360
CCc1c(Cc2c(Cl)cccc2Cl)nc(SCC(=O)c2ccc(OC)cc2)[nH]c1=O	105	> 54	2.42	21	> 54	0.14	> 16	24.1	0.48	3.3	6	0.023	> 54	7	–
Cc1c(Cc2c(F)cccc2F)nc(SCC(=O)c2ccccc2)[nH]c1=O	38	19	12.7	32	> 65	1.68	4330	0.52	10.4	0.015	5	0.33	65	35	1267
Cc1c(Cc2c(F)cccc2Cl)nc(SCC(=O)c2ccccc2)[nH]c1=O	275	9.48	3.3	1920	> 12	1.2	> 267	1.68	23	0.045	100	0.012	> 12	37	211
CCc1c(Cc2c(F)cccc2F)nc(SCC(=O)c2ccccc2)[nH]c1=O	126	1.3	5.4	86	> 56	0.82	4670	0.2	3.7	0.012	19	0.043	56	17	108
